# Data as given in PubChem BioAssay.
# Active and inactive are the calls of the source.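 How the source made its calls, unless noted: active means fluorescence slope after compound addition differing from the mean of all tested samples at 99.7% confidence, mostly higher but some lower; inactive means the rest.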
# How the values were obtained:
# [1] = inhibitors of TNFa-induced NFkB p65 translocation, primary screen, imaging, HUVEC, MLSMR starter and 10KST1 sets (AID 438;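 active means inhibition above 20% together with a positive visual image hit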;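 further: compound added about 3h40 before a 20 min TNFalpha stimulation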;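 on inhibition: signal is the nuclear over cytoplasmic p65 intensity ratio per well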); conditions: HUVEC TNFa-induced p65 nuclear translocation; cell count: measured here: nuclei count (cytotoxicity indicator), at 2.08 µM; inhibition: at 2 µM, stronger effect = higher value, 0% TNFa-plus-vehicle, 100% no-TNFa wells
# [2] = inhibitors of E-selectin induction by TNFa, primary screen, imaging, HUVEC, immunofluorescence, MLSMR starter and 10KST1 sets (AID 487;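 active means visually confirmed hit in the image check and inhibition above 20%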;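 on inhibition: signal is fraction of cell area covered by stained E-selectin grains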;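 on nuclei count: 100% = median nuclei count of all wells on the same plate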); conditions: HUVEC TNFalpha-induced E-selectin immunofluorescence imaging, at 2 µM; inhibition: stronger effect = higher value; nuclei count: measured here: cell number, toxicity
# [3] = DUSP6 inhibitors restoring Erk phosphorylation by chemical complementation, primary imaging in DUSP6-transfected HeLa (AID 609;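 active means compounds giving at least 50% inhibition in the cell-based MKP-3 phosphatase rescue imaging test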;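 on inhibition: phospho-Erk level distribution per well compared with pooled transfected vehicle control wells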); conditions: HeLa MKP-3 transfected, phospho-Erk imaging KS statistic, at 10 µM, cells stimulated with TPA for 15 min
# [4] = biological target: Dual specificity protein phosphatase 6 (Homo sapiens) (UniProt Q16828); assay: as above; conditions: HeLa MKP-3 transfected, phospho-Erk imaging KS statistic; at 10 µM; stronger effect = higher value; cells stimulated with TPA for 15 min
# [5] = biological target: Voltage-gated potassium channel subunit beta-2 (Rattus norvegicus) (UniProt P62483); assay: KvBeta enzyme negative modulators, primary screen, biochemical, NADPH fluorescence (AID 622;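 active means fluorescence slope higher than the sample average by over 3 SD, cut at about -0.22 in these data, passing the limit was not always enough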;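 further: slope of raw intensity against log time taken from 70 to 1610 s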); conditions: recombinant KvBeta, 4-cyanobenzaldehyde reduction, at 10 µM, stronger effect = higher value
# [6] = biological target: Voltage-gated potassium channel subunit beta-2 (Rattus norvegicus) (UniProt P62483); assay: KvBeta positive modulators, primary screen, biochemical, NADPH fluorescence (AID 623;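 active means NADPH fluorescence slope more negative than the mean of all samples by about 3 SD, 99.7% confidence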;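 further: fluorescence intensity change per second fitted from 20 to 320 s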); conditions: Recombinant KvBeta, NADPH fluorescence decrease slope, 10 min; at 10 µM; stronger effect = lower value
# [7] = biological target: Muscarinic acetylcholine receptor M4 (Homo sapiens) (UniProt P08173); assay: compounds altering M4/GIRK thallium flux, either direction, primary screen, M4 allosteric agonist project, cell-based, HEK293 M4/GIRK, BTC-AM (AID 625); conditions: at 10 µM, actives lie on both sides;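 further: thallium influx through GIRK channels coupled to M4 in HEK293 cells with BTC-AM dye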
# Summary of the method: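 Material – HEK293 cells with M4 receptor and GIRK channels · Buffer or medium – pH 7.3 thallium assay buffer · Doses – one dose, 10 µM final · Timing – cells overnight at 37 °C, BTC-AM loading 1 h, reads 2 min total · Measured by – kinetic fluorescence with BTC-AM dye · Controls – carbachol and DMSO controls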
# [8] = inhibitors of larval lipid processing in zebrafish, primary screen, whole organism, PED6 fluorescence, gall bladder and intestine (AID 686;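 active means a full or partial loss of lipid-probe fluorescence in the fish gall bladder, intestine or both, judged by eye; inactive means no fluorescence loss, or compound toxic to the fish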;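 further: larvae 5 to 7 days old with five fish per well; signal comes from phospholipase A2 cleavage of quenched PED6 carried via bile; overnight exposure to compound and PED6 before scoring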); conditions: Zebrafish larvae PED6 lipid processing, fluorescence scoring; screened at 20 µM (by protocol)
# Summary of the method: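 system = live zebrafish larvae aged 5-7 days, whole organism | probe or stimulus = ingested quenched lipid PED6 at 100 nM | doses = 20 µM single dose | timing = overnight exposure | detection = fluorescence microscopy with visual scoring of gall bladder and intestine | read-out = visual per-well fluorescence inhibition score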
# [9] = inhibitors of Chlamydomonas gravitaxis, primary screen, whole organism, Chlamydomonas reinhardtii, WT vs cilia-less mutant, absorbance, 96-well (AID 463189;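 active means inhibition at or above 50% relative to wild type and mutant plate controls; inactive means inhibition below 50%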;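 further: 0% = wild type cc124 cells in DMSO and 100% = ciliumless bld1 mutant cells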); conditions: OD600 absorbance, 2 days, at 10 µM, stronger effect = higher value
# [10] = measured here: cell density z-score
# [11] = measured here: nuclear c-Myc green intensity z-score
# [12] = measured here: nuclear pErk red intensity z-score, stronger effect = higher value
# Voltage-gated potassium channel subunit beta-2 (Rattus norvegicus), sequence (P62483 whole entry, looked up): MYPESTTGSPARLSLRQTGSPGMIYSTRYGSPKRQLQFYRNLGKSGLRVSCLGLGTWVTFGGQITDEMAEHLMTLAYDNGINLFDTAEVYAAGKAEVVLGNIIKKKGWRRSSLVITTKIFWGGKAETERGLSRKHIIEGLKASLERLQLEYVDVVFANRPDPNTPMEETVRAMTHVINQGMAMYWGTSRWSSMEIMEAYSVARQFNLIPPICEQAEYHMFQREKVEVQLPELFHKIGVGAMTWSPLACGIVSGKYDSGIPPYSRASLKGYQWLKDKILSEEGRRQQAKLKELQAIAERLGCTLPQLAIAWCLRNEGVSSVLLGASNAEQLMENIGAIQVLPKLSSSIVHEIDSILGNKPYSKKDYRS
# Dual specificity protein phosphatase 6 (Homo sapiens), sequence (Q16828 whole entry, looked up): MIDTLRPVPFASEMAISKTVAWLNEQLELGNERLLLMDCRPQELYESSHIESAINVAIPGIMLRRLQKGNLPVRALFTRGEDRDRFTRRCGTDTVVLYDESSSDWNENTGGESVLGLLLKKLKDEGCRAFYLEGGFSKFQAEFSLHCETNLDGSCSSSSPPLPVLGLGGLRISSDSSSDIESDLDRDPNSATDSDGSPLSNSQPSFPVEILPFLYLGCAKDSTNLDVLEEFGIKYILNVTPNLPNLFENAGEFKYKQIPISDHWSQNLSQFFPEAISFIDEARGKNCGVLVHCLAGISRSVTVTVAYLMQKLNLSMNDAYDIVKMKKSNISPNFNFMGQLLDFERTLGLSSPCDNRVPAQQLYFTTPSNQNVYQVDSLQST
# Muscarinic acetylcholine receptor M4 (Homo sapiens), sequence (P08173 whole entry, looked up): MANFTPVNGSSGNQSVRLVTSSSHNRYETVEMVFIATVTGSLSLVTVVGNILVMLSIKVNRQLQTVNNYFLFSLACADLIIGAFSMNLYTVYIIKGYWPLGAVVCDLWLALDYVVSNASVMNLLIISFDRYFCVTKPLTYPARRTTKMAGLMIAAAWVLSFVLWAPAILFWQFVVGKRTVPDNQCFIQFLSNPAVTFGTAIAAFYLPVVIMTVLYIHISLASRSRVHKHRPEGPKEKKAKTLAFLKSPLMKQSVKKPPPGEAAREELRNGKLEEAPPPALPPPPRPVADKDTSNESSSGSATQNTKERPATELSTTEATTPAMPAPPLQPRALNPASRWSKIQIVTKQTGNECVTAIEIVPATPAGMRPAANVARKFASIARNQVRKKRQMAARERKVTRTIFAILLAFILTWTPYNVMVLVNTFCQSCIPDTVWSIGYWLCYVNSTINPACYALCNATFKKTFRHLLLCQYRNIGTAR
Compound,cell count [1],inhibition [1],inhibition [2],nuclei count [2] [%],"z-score [3, 10]","z-score [3, 11]","z-score [3, 12]",inhibition [4],fluorescence slope [5],NADPH fluorescence slope [6],fluorescence slope [7],outcome [8],inhibition [9]
COC(=O)c1ccc(Cn2c(O)c(N=O)c3ccccc32)o1,485,2% (inactive),-36.4% (inactive),122,-2.02,0.422,-1.72,7.42% (inactive),-0.493 (inactive),-7e-05 (inactive),0.00432 (inactive),inactive,-9.22% (inactive)
Cc1cccc(C)c1OCC(=O)Nc1cccc(-c2nnc(-c3ccccc3)o2)c1,634,-2.9% (inactive),27.8% (inactive),82.9,-2.16,1.5,0.715,-9.53% (inactive),-0.492 (inactive),-4.2e-05 (inactive),0.00887 (inactive),inactive,-17.1% (inactive)
CCOc1ccc(NC(=O)c2nn(C)cc2Br)cc1,647,2.4% (inactive),-41% (inactive),157,0.327,0.393,-0.814,-4.27% (inactive),-0.489 (inactive),-6.1e-05 (inactive),0.00579 (inactive),inactive,4.55% (inactive)
CN(C)c1cccc2c(S(=O)(=O)N3CCOCC3)cccc12,607,-7.5% (inactive),-24.7% (inactive),157,-2.51,1.31,-0.367,-9.91% (inactive),-0.275 (inactive),-7.8e-05 (inactive),0.00799 (inactive),inactive,-1.61% (inactive)
CCCC(CCC(=O)Nc1ccc(C(=O)OC)cc1)C(=O)O (stereo unspecified),402,-5.3% (inactive),-85.5% (inactive),145,0.89,-1.82,0.0137,26.5% (inactive),-0.445 (inactive),-8.7e-05 (inactive),0.00528 (inactive),inactive,-1.65% (inactive)
Cc1ccc(C(=O)C2C(c3cccs3)NC(=O)NC2(O)C(F)(F)F)cc1 (stereo unspecified),716,-7.3% (inactive),-170% (inactive),142,-0.552,-0.778,0.548,-4.27% (inactive),-0.482 (inactive),-7.6e-05 (inactive),0.00668 (inactive),inactive,-6.21% (inactive)
CC(=O)NC(=O)Nc1sc(=S)n(C)c1C,329,-4.5% (inactive),-21.6% (inactive),71.6,0.847,-2.04,0.71,9.82% (inactive),-0.515 (inactive),4.8e-06 (inactive),0.00528 (inactive),inactive,30.1% (inactive)
CCCCOc1ccc(C(=O)N2CCCC2C(=O)O)cc1 (stereo unspecified),675,2.7% (inactive),22.4% (inactive),146,0.371,0.251,0.422,-13.3% (inactive),-0.458 (inactive),-4.7e-05 (inactive),0.00494 (inactive),inactive,7.22% (inactive)
O=C1C=C(O)CC(c2ccc(Cl)c(Cl)c2)C1 (stereo unspecified),606,4.8% (inactive),-56.5% (inactive),115,0.34,0.0724,0.952,14.7% (inactive),-0.41 (inactive),-4.9e-05 (inactive),0.00481 (inactive),inactive,-8.94% (inactive)
CC1CCN(c2[nH]c(=S)c(C#N)c3c2CCCC3)CC1,383,-5.9% (inactive),-5.3% (inactive),140,0.378,-0.606,1.46,1.42% (inactive),-0.469 (inactive),-0.000131 (inactive),0.00501 (inactive),inactive,19.3% (inactive)
CCN(CC)CCN1C(=O)C(=O)/C(=C(/O)c2c(C)[nH]c(C(=O)OC)c2C)C1c1ccc(OC)cc1 (stereo unspecified),733,-1.5% (inactive),-75.7% (inactive),194,-0.146,-0.0149,0.967,0.671% (inactive),-0.449 (inactive),-4e-05 (inactive),0.00528 (inactive),inactive,18.4% (inactive)
Cn1c(Cn2cnc(Cl)c2Cl)nc2ccccc21,583,0.2% (inactive),-75.8% (inactive),138,0.873,1.34,0.561,12.8% (inactive),-0.454 (inactive),-8.5e-05 (inactive),0.00447 (inactive),inactive,21.9% (inactive)
O=C1CC(C(=O)O)c2ccccc2N1 (stereo unspecified),589,5.9% (inactive),-180% (inactive),135,0.749,0.0521,-0.602,15.4% (inactive),-0.465 (inactive),-0.000133 (inactive),0.00465 (inactive),inactive,6% (inactive)
CC(C)COc1ccc(C(=O)NC(CC(C)C)C(=O)O)cc1 (stereo unspecified),649,9.2% (inactive),-19.5% (inactive),84.1,-0.492,0.0237,0.136,-13.3% (inactive),-0.484 (inactive),-4.8e-05 (inactive),0.00574 (inactive),inactive,25.1% (inactive)
O=S(=O)(/C=C/c1ccccc1)Nc1ccc2c(c1)OCO2,371,-6.3% (inactive),-96.3% (inactive),154,0.539,-2,0.714,-2.59% (inactive),-0.476 (inactive),-9.8e-05 (inactive),0.00384 (inactive),inactive,4.72% (inactive)
CC(=O)/C(C#N)=C1\NC(=O)C(Cc2ccccc2)S1 (stereo unspecified),574,-16.2% (inactive),5.4% (inactive),183,0.151,0.495,0.071,-8.59% (inactive),-0.425 (inactive),-6.1e-05 (inactive),0.00604 (inactive),inactive,3.86% (inactive)
CN(C)CCCOC(=O)c1ccc(Cl)cc1Cl,542,0% (inactive),-26.6% (inactive),126,-3.39,0.341,0.409,-2.59% (inactive),-0.49 (inactive),-0.0001 (inactive),0.00455 (inactive),inactive,121% (active)
CCOCCn1c(SC)nc2c1c(=O)[nH]c(=O)n2C,498,6.3% (inactive),-6% (inactive),122,1.57,-1.62,0.579,12.8% (inactive),-0.529 (inactive),-3.7e-05 (inactive),0.00609 (inactive),inactive,44.4% (inactive)
CCOC(=O)c1[nH]c2ccc(F)cc2c1N=C(C)N(CC)CC,621,-7.1% (inactive),-132% (inactive),100,-2.41,0.938,-0.403,1.9e-07% (inactive),-0.497 (inactive),-8.7e-05 (inactive),0.00509 (inactive),inactive,-19.6% (inactive)
Nc1nc2n(n1)C(c1cccs1)CC(c1ccc(Br)cc1)N2 (stereo unspecified),409,-1% (inactive),-13.7% (inactive),149,-0.806,0.38,0.438,5.65% (inactive),-0.443 (inactive),-9.3e-05 (inactive),0.0057 (inactive),inactive,21.9% (inactive)
O=C(CC(c1ccc(F)cc1)c1ccco1)N1CCCC1 (stereo unspecified),494,-4% (inactive),-36.9% (inactive),182,-0.749,0.895,-0.708,9.91% (inactive),-0.404 (inactive),-1.7e-05 (inactive),0.00541 (inactive),inactive,-1.73% (inactive)
Cn1c(=O)c2c3c(sc2n2c(SCC(=O)c4ccccc4)nnc12)COC(C)(C)C3,532,-12.7% (inactive),44.5% (inactive),48.5,0.653,-0.107,-0.293,9.07% (inactive),-0.511 (inactive),1.2e-05 (inactive),0.00374 (inactive),inactive,35.1% (inactive)
COc1cccc(C2C(C(=O)c3sc(C)nc3C)=C(O)C(=O)N2CCN2CCOCC2)c1OC (stereo unspecified),403,-3.3% (inactive),-65.8% (inactive),140,-0.517,0.521,0.668,18.2% (inactive),-0.47 (inactive),-0.000114 (inactive),0.00521 (inactive),inactive,4.67% (inactive)
COc1cccc(Cn2c(NCc3ccccn3)nc3c2c(=O)n(C)c(=O)n3C)c1,694,-20.9% (inactive),-199% (inactive),189,0.955,-1.34,-0.0315,17.8% (inactive),-0.5 (inactive),-7.9e-05 (inactive),0.00592 (inactive),inactive,4.17% (inactive)
COC(=O)[C@H]1CCCN1C(=O)Nc1cccc(Oc2c(F)c(F)c(F)c(F)c2F)c1,709,-2.1% (inactive),2.5% (inactive),205,0.848,0.709,0.784,13.4% (inactive),-0.396 (inactive),-4.7e-05 (inactive),0.00536 (inactive),inactive,36.9% (inactive)
COC(=O)c1ccc(C2/C(=C(\O)c3cccc(OC)c3)C(=O)C(=O)N2CCCN2CCOCC2)cc1 (stereo unspecified),620,-10.1% (inactive),-57.4% (inactive),150,0.836,-1.51,-1.62,20.2% (inactive),-0.507 (inactive),-2e-05 (inactive),0.00584 (inactive),inactive,14.7% (inactive)
Cc1sc(-n2c(C)ccc2C)c(C#N)c1C,411,-2% (inactive),-11.7% (inactive),144,-1.09,-0.0847,1.07,7.73% (inactive),-0.505 (inactive),-9.6e-05 (inactive),0.00469 (inactive),inactive,-3.1% (inactive)
